Experimental data reported in article PMC3263504 (Cell Death and Differentiation, 2011).
No end group written: not given here. *: point of attachment. Biotin = O=C1N[C@H]2[C@H](CS[C@H]2CCCCC(=O)*)N1

Legend:
GST-Dom3 = test: GST pull-down of full-length 3xFLAG-Bcl-2 proteins from COS-1 lysates; assay type: binding, mouse; conditions: lysates of transfected COS-1 cells, result in words
Outline: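 Lysates (200 μg) of COS-1 cells transiently transfected with 3xFLAG-Bcl-2, K/D mutant or empty vector, incubated with purified GST-Dom3 (IP3R1 a.a. 923–1581, E. coli BL21(DE3)-expressed, PBS-dialyzed). Beads washed four times in 150 mM NaCl buffer without BSA, eluted in LDS 3 min at 95°C. Anti-FLAG western blot; bands quantified, normalized to GST binding; at least five independent experiments.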

C6 glioma cells [1] = test: PAC-1-induced apoptosis in C6 glioma cells; assay type: cell-based, rat; conditions: PAC-1 150 μM, 6 h
Outline: (§1)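 C6 glioma monolayers in situ electroporated (100 V peak-to-peak, 500 µm electrode gap, low-conductivity sorbitol buffer) with 100 μM DTR and 20 μM peptide. Trigger applied in medium for 6 h: STS 2 μM or PAC-1 150 µM. Apoptosis stained with FITC-VAD-FMK (10 μM, 40 min, 37°C), PFA-fixed, DAPI. Five images inside and five outside the electroporated area; AI inside relative to outside, then vs vehicle (100%).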

GST = test: SPR, parental GST; assay type: binding; conditions: GST up to 40 μM, result in words
Outline: (§2)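 SPR at 25°C. Biotinylated BH4 peptides (200 ng, 58.2 pmol, >80% pure) immobilized on a streptavidin chip in PBS/0.005% P20, pH 7.0. Analyte was GST-Dom3 or parental GST in PBS, 30 μl/min, several concentrations in random order; response in RU. Scrambled-peptide reference cell subtracted. Regeneration with 25 mM NaOH/0.002% SDS. At least three independent chips.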

GST-Dom3 IP3R1 = GST-Dom3 IP3R1 (Mus musculus, UniProt P11881); test: SPR, GST-Dom3 of IP3R1 on immobilized biotinylated BH4 peptides; assay type: binding; conditions: association phase, corrected for scrambled peptide, result in words
Chain of GST-Dom3 IP3R1 (P11881 923-1581): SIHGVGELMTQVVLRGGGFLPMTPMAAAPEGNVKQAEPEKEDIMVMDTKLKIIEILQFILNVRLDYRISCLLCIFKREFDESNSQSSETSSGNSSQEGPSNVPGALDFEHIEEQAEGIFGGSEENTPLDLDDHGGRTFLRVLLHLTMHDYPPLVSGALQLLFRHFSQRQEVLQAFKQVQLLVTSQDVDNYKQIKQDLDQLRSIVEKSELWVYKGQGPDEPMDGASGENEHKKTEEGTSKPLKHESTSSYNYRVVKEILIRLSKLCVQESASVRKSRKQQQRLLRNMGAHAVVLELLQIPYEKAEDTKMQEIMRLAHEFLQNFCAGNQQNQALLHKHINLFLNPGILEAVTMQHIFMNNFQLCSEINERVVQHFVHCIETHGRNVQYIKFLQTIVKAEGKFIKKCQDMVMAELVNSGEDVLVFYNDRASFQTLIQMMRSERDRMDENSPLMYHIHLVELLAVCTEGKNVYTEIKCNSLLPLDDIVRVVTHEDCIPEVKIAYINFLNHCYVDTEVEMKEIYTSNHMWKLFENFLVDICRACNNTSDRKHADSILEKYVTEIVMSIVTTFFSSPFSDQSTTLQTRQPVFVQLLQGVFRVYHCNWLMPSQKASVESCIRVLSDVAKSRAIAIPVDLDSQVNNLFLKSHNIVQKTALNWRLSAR
Outline: as §2

IP3R = test: Unidirectional 45Ca2+-flux assay in saponin-permeabilized MEF cells; assay type: cell-based, mouse; conditions: for effect of alanine mutation on the inhibitory action of BH4-Bcl-2 on IICR: 60 μM mutant peptide, result in words; for effect on IICR (dose-response): 3 μM IP3, result in words
Outline: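 MEF cells at 30°C permeabilized 10 min with 20 µg/ml saponin (imidazole-KCl, pH 6.8, 1 mM ATP, 1 mM EGTA). Stores loaded 45 min with 150 nM free 45Ca2+, 5 mM ATP, 10 mM NaN3. Efflux medium contained 1 mM EGTA and 4 μM thapsigargin, changed every 2 min. Peptides (alanine mutants 60 μM) added 4 min before IP3 (3 μM, 2 min, after 10 min efflux). Residual Ca2+ released with 2% SDS; read-out fractional loss (%/2 min).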

C6 glioma cells [2] = test: Staurosporine-induced apoptosis in C6 glioma cells; assay type: cell-based, rat; conditions: 6 h, result in words
Outline: as §1

[3] = biological target: GST-Dom3 (a.a. 923–1581 of IP3R1) (mouse, UniProt P11881 923-1581); test: SPR
Chain of GST-Dom3 (a.a. 923–1581 of IP3R1) (P11881 923-1581): as above

[4] = biological target: GST-Dom3 IP3R2 (a.a. 913–1562) (mouse, UniProt Q9Z329 913-1562); test: SPR
Chain of GST-Dom3 IP3R2 (a.a. 913–1562) (Q9Z329 913-1562): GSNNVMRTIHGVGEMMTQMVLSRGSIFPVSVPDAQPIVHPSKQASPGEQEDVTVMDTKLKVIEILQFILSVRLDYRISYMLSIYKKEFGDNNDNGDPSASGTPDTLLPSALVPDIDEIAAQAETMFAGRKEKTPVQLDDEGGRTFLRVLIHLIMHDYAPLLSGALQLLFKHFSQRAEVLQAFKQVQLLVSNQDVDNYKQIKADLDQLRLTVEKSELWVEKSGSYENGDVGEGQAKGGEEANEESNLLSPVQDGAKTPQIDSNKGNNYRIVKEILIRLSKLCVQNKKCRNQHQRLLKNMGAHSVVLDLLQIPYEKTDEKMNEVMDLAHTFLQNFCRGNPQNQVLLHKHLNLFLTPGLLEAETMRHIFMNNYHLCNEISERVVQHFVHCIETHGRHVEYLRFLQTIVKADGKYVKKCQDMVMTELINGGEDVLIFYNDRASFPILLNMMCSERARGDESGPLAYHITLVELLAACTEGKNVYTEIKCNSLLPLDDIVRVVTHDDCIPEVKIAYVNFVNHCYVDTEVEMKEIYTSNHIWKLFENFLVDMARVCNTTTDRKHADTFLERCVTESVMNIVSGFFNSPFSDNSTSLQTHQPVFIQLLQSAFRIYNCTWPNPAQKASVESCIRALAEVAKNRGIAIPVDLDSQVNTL

[5] = biological target: GST-Dom3 IP3R3 (a.a. 910–1427) (rat, UniProt Q63269 910-1427); test: SPR
Chain of GST-Dom3 IP3R3 (a.a. 910–1427) (Q63269 910-1427): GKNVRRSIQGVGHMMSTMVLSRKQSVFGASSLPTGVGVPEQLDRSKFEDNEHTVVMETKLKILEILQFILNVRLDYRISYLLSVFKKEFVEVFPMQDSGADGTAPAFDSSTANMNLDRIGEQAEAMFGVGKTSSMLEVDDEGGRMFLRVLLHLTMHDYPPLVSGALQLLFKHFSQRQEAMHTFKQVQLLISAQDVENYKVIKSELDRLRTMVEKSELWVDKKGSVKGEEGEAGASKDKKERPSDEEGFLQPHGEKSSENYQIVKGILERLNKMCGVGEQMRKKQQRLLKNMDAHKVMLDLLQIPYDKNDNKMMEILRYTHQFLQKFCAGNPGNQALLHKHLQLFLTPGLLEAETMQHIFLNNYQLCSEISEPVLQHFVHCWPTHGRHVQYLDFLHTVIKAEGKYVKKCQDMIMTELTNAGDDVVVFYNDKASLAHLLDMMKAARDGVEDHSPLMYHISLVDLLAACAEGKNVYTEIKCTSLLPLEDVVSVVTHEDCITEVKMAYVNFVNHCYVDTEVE

## 3xFLAG-Bcl-2 K/D: full-length 3xFLAG-Bcl-2 with Lys17 mutated into Asp, expressed in COS-1 cells
GST-Dom3
  binding to GST-Dom3 compared with wild-type 3xFLAG-Bcl-2: severely compromised

## C=CCc1cccc(/C=N/NC(=O)CN2CCN(Cc3ccccc3)CC2)c1O [PAC-1]
C6 glioma cells [1]
  apoptosis, share of the cell population: ~15%

## Biotin-MSQSNRELVVDFLSYKLSQKGYSW [biotin-BH4-Bcl-Xl]
GST
  binding of GST (control): bound to neither

## Biotin-MSQSNRELVVKFLSYKLSQKGYSW [biotin-BH4-Bcl-Xl D/K]
GST-Dom3 IP3R1
  specific binding of GST-Dom3 (resonance units): able to bind GST-Dom3

## Biotin-RTGYANAEIVMKYIAEKLSAAGKEW [biotin-BH4-Bcl-2BIND, reference compound]
GST-Dom3 IP3R1
  specific binding of GST-Dom3 (resonance units): did not specifically bind

## H20A (RTGYDNREIVMKYIAYKLSQRGYEW)
IP3R
  effect of alanine mutation on the inhibitory action of BH4-Bcl-2 on IICR: largest effect on the inhibitory action

## K17A (RTGYDNREIVMAYIHYKLSQRGYEW)
IP3R
  effect of alanine mutation on the inhibitory action of BH4-Bcl-2 on IICR: largest effect on the inhibitory action

## NVYTEIKCNSLLPLDDIVRV [IDP]
C6 glioma cells [2]; IDP co-loaded with BH4-Bcl-2, STS 2 μM
  effect of IDP on BH4-Bcl-2-mediated protection against STS: completely suppressed
C6 glioma cells [2]; IDP co-loaded with BH4-Bcl-Xl, STS 2 μM
  effect of IDP on the protection by BH4-Bcl-Xl against STS: independent of IDP

## R26A (RTGYDNREIVMKYIHYKLSQAGYEW)
IP3R
  effect of alanine mutation on the inhibitory action of BH4-Bcl-2 on IICR: largest effect on the inhibitory action

## RTGYANAEIVMKYIAEKLSAAGKEW [BH4-Bcl-2BIND, reference compound]
IP3R
  effect on IICR (dose-response): did not inhibit IICR

## RTGYDNREIVMKYIHYKLSQRGYEW [BH4-Bcl-2 K/D]
IP3R
  effect on IICR (dose-response): largely ineffective

## WYEKQRSLHGIMYYVIEDRNTKGYR [BH4-Bcl-2SCR, reference compound]
IP3R
  effect on IICR (dose-response): did not inhibit IICR

## Y21A (RTGYDNREIVMKYIHAKLSQRGYEW)
IP3R
  effect of alanine mutation on the inhibitory action of BH4-Bcl-2 on IICR: largest effect on the inhibitory action

## Biotin-MSQSNRELVVKFLSYKLSQKGYSW [Biotin-BH4-Bcl-Xl D/K]
[3]
  binding result: binds

## Biotin-RTGYDNREIVMKYIHYKLSQRGYEW [Biotin-BH4-Bcl-2]
[4]
  binding result: binds
[5]
  binding result: binds
